Experimental data pooled from the literature.
Compare with care: the assays were run in different laboratories.
Target: Casein kinase II subunit alpha (CSNK2A1, Homo sapiens, UniProt P68400)

| Structure (SMILES) | assay | conditions | remaining binding [%] |
| --- | --- | --- | --- |
| O=C(c1ccc(Nc2nccc(-c3cc4ccccc4s3)n2)cc1)N1CCC(N2CCCC2)CC1 | binding, competition with immobilised ligand | 1 µM | 23 |
| COc1ccnn2ncc(-c3ccnc(N(C)C)n3)c12 | binding | 1 µM | 74 |
| CC1=C(C#N)[C@@H](c2ccc3[nH]nc(C)c3c2)C(C#N)=C(c2ccc(Cl)cc2)N1 | cell-free assay, competition with immobilised ligand | 1 µM | 100 |
| CCN1CCN(Cc2ccc(C(=O)Nc3ccc(C)c(Oc4ccc5c(c4)CC(=O)N5)c3)cc2C(F)(F)F)CC1 | binding, competition with immobilised ligand | 1 µM | 100 |
| CC1CCCN1c1nccc(-c2cnn3ncccc23)n1 (centres unmarked) | binding | 1 µM | 90 |
| CCC(=O)N[C@H]1CC[C@@H](C(=O)N(C)c2ccc(-c3nc4ccccc4o3)cc2)C1 | cell-free assay, competition with immobilised ligand | 1 µM | 74 |
| COc1cnc(Nc2cccc(S(N)(=O)=O)c2)nc1N1CCN(c2ccccc2)C(=O)C1 | binding, competition with immobilised ligand | 1 µM | 68 |
| C[C@@H]1CCN(c2nccc(-c3cnn4ncccc34)n2)C1 | binding | 1 µM | 89 |
| C=CC(=O)N1CCC(C(=O)NCC(=O)N2CCN(c3nc(-c4cnc(N)nc4C(F)F)nc(N4CCOCC4)n3)CC2)CC1 | binding, competition with immobilised ligand | 1 µM | 75 |
| CN(C)c1nccc(-c2cnn3ncccc23)n1 | binding | 1 µM | 39 |
| O=C(c1ccc(Nc2ncc(Cl)c(-c3cc4ccccc4s3)n2)cc1)N1CCC(N2CCCC2)CC1 | binding, competition with immobilised ligand | 1 µM | 0.9 |
| CC(=O)N1CCC(c2ccc(C(=O)NC(=N)N)cc2C(F)(F)F)CC1 | cell-free assay, competition with immobilised ligand | 1 µM | 95 |
| c1cncc(-c2cccc(Nc3nccc(NC4CCCCC4)n3)c2)c1 | binding, competition with immobilised ligand | 10 µM | 72 |
| CC(=O)c1c(NS(C)(=O)=O)c2cc(-c3ccc(Cl)cc3)c(-c3ccc(Cl)cc3Cl)nc2n(C)c1=O | cell-free assay, competition with immobilised ligand | 1 µM | 92 |
| CN(CCCC(F)(F)F)c1nccc(-c2cnn3ncccc23)n1 | binding | 1 µM | 66 |
| O=C(NCCCN1CCOCC1)c1ccc(Nc2nccc(-c3cc4ccccc4s3)n2)cc1 | binding, competition with immobilised ligand | 1 µM | 37 |
| CSc1cccnc1N1CCN(Cc2nc3ccccc3[nH]2)CC1 | cell-free assay, competition with immobilised ligand | 1 µM | 81 |
| O=C(NCC1CCOCC1)c1n[nH]cc1NC(=O)c1c(F)cccc1F | binding, competition with immobilised ligand | 1 µM | 59 |
| N[C@H]1CCN(c2nccc(-c3cnn4ncccc34)n2)C1 | binding | 1 µM | 89 |
| O=S(=O)(NC1CCC(c2cc(F)ccc2F)(S(=O)(=O)c2ccc(Cl)cc2)CC1)C(F)(F)F (centres unmarked) | cell-free assay, competition with immobilised ligand | 1 µM | 85 |
